Reference: publication PMC4306506 (Journal of Medicinal Chemistry, 2014)
Positions of bridges follow the written chain, without caps; N, C: chain ends. Residues, ends and D or L forms follow the SMILES beside them.

What was measured:
complement C3 = complement C3 (Homo sapiens, UniProt P01024); experiment: Complement inhibition across biochemical and functional assays; settings: C3b ELISA, C5b-9 ELISA, hemolytic assay
[1] = Apparent solubility by absorbance at 280 nm; format: physicochemical; settings: PBS pH 7.4, absorbance at 280 nm
Procedure, shortened: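 About 1 mg test peptide in 200 μL PBS pH 7.4; upper reportable limit 5 mg/mL. Vortexed 30 s, centrifuged 13000g for 5 min. Supernatant A280 converted to concentration by Beer–Lambert, using extinction coefficients from each peptide's Trp and Tyr count. Samples kept at 4 °C and re-read at 24 and 48 h. Mean and standard deviation of three readings per sample.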

[2] = phase II, NCT00473928 and NCT01157065; cited from earlier work

complement C3, sequence (P01024 23-667 limits assumed): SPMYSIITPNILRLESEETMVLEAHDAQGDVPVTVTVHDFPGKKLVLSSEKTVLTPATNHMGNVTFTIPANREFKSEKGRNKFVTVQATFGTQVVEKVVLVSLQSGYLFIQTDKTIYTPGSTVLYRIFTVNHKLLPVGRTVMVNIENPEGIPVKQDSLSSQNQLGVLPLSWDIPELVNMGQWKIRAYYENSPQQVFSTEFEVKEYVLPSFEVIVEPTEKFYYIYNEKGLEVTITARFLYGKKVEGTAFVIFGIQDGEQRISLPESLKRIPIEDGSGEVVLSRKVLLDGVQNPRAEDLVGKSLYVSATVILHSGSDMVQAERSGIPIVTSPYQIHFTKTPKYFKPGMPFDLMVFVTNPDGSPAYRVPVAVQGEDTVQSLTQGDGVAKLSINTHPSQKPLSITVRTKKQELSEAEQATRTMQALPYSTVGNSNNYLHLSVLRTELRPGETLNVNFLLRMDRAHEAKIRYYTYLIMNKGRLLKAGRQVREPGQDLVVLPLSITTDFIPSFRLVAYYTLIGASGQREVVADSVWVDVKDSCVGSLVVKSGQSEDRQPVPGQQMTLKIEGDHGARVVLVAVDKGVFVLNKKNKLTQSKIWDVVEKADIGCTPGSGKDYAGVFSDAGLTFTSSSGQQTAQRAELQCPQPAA
complement C3, sequence (P01024 672-1663 partner limits assumed): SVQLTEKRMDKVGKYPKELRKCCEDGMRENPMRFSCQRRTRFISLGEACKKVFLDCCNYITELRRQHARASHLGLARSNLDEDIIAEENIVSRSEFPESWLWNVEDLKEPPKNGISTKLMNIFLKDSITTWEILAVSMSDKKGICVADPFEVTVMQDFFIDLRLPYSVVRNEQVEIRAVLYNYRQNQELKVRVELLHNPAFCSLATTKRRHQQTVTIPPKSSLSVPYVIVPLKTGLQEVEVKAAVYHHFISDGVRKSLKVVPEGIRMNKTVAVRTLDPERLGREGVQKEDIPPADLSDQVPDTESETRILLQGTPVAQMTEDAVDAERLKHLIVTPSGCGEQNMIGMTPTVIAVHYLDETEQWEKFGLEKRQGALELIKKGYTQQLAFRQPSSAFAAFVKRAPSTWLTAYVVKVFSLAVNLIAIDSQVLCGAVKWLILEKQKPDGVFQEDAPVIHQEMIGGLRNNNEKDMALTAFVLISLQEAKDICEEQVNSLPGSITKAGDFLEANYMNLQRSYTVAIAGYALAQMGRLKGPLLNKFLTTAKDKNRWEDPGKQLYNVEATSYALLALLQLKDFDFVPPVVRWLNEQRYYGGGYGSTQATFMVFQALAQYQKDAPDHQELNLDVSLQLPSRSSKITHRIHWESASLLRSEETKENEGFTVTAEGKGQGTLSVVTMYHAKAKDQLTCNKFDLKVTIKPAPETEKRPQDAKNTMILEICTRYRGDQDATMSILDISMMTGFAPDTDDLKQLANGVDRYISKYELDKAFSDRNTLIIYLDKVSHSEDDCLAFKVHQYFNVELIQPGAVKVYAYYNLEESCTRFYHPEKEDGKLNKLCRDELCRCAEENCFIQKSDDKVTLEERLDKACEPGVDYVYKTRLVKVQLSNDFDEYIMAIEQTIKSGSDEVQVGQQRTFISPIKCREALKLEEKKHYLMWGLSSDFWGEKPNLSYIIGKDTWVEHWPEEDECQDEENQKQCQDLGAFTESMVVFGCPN

Structure (SMILES) | Complement inhibitory activity relative to controls, in words (complement C3) | Solubility, in words [1] | Retinal thickness in AMD patients in comparison to ranibizumab [2]
CC[C@H](C)[C@H](NC(C)=O)C(=O)N[C@H]1CSSC[C@@H](C(=O)N[C@H](C(N)=O)[C@@H](C)O)NC(=O)[C@H](CCCNC(=N)N)NC(=O)[C@H](Cc2c[nH]cn2)NC(=O)[C@@](C)(CC)NC(=O)CNC(=O)[C@H](Cc2c[nH]c3ccccc23)NC(=O)[C@H](CC(=O)O)NC(=O)[C@H](CCC(N)=O)NC(=O)[C@H](Cc2c[nH]c3ccccc23)NC(=O)[C@H](C(C)C)NC1=O [Peptide 3, Ac- ICV W QDWG{Rea}HRCT-NH2] | inhibitory activity similar to meW4A9 | greatly improved aqueous solubility | 
C=CC[C@@]1(C)NC(=O)CNC(=O)[C@H](Cc2c[nH]c3ccccc23)NC(=O)[C@H](CC(=O)O)NC(=O)[C@H](CCC(N)=O)NC(=O)[C@H](Cc2c[nH]c3ccccc23)NC(=O)[C@H](C(C)C)NC(=O)[C@@H](NC(=O)[C@@H](NC(C)=O)[C@@H](C)CC)CSSC[C@@H](C(=O)N[C@H](C(N)=O)[C@@H](C)O)NC(=O)[C@H](CCCNC(=N)N)NC(=O)[C@H](Cc2c[nH]cn2)NC1=O [Peptide 4, Ac- ICV W QDWG{Aal}HRCT-NH2] | inhibitory activity similar to meW4A9 | greatly improved aqueous solubility | 
CC[C@H](C)[C@H](NC(C)=O)C(=O)N[C@H]1CSSC[C@@H](C(=O)N[C@H](C(N)=O)[C@@H](C)O)NC(=O)[C@H](CCCNC(=N)N)NC(=O)[C@H](Cc2c[nH]cn2)NC(=O)[C@](C)(CC)NC(=O)CNC(=O)[C@H](Cc2c[nH]c3ccccc23)NC(=O)[C@H](CC(=O)O)NC(=O)[C@H](CCC(N)=O)NC(=O)[C@H](Cc2c[nH]c3ccccc23)NC(=O)[C@H](C(C)C)NC1=O [Peptide 5, Ac- ICV W QDWG{Sea}HRCT-NH2] | inhibitory activity similar to meW4A9 | greatly improved aqueous solubility | 
CC(=O)N[C@@H](CC(N)=O)C(=O)N[C@@H](CC(N)=O)C(=O)N[C@@H](CC(C)C)C(=O)N[C@H]1CSSC[C@@H](C(=O)N[C@H](C(N)=O)[C@@H](C)O)NC(=O)[C@H](CCCNC(=N)N)NC(=O)[C@H](Cc2c[nH]cn2)NC(=O)[C@H](C)NC(=O)CNC(=O)[C@H](Cc2c[nH]c3ccccc23)NC(=O)[C@H](CC(=O)O)NC(=O)[C@H](CCC(N)=O)NC(=O)[C@H](Cc2c[nH]c3ccccc23)NC(=O)[C@H](C(C)C)NC1=O [Peptide 7, Ac-NNLCV W QDWG A HRCT-NH2] (Ac-NNLCVWQDWGAHRCT-NH2; disulfide 4-14) | inhibitory activity similar to meW4A9 | greatly improved aqueous solubility | 
CC(=O)N[C@@H](CC(N)=O)C(=O)N[C@@H](CCCNC(=N)N)C(=O)N[C@@H](CC(C)C)C(=O)N[C@H]1CSSC[C@@H](C(=O)N[C@H](C(N)=O)[C@@H](C)O)NC(=O)[C@H](CCCNC(=N)N)NC(=O)[C@H](Cc2c[nH]cn2)NC(=O)[C@H](C)NC(=O)CNC(=O)[C@H](Cc2c[nH]c3ccccc23)NC(=O)[C@H](CC(=O)O)NC(=O)[C@H](CCC(N)=O)NC(=O)[C@H](Cc2c[nH]c3ccccc23)NC(=O)[C@H](C(C)C)NC1=O [Peptide 8, Ac-NRLCV W QDWG A HRCT-NH2] (Ac-NRLCVWQDWGAHRCT-NH2; disulfide 4-14) | inhibitory activity similar to meW4A9 | greatly improved aqueous solubility | 
CC[C@H](C)[C@H](NC(=O)[C@H](CO)NC(=O)[C@H](CCCNC(=N)N)NC(C)=O)C(=O)N[C@H]1CSSC[C@@H](C(=O)N[C@H](C(N)=O)[C@@H](C)O)NC(=O)[C@H](CCCNC(=N)N)NC(=O)[C@H](Cc2c[nH]cn2)NC(=O)[C@H](C)NC(=O)CNC(=O)[C@H](Cc2c[nH]c3ccccc23)NC(=O)[C@H](CC(=O)O)NC(=O)[C@H](CCC(N)=O)NC(=O)[C@H](Cc2c[nH]c3ccccc23)NC(=O)[C@H](C(C)C)NC1=O [Peptide 9, Ac-RSICV W QDWG A HRCT-NH2] | inhibitory activity similar to meW4A9 | greatly improved aqueous solubility | 
CC[C@H](C)[C@H](NC(C)=O)C(=O)N[C@H]1CSSC[C@@H](C(=O)N[C@H](C(N)=O)[C@@H](C)O)NC(=O)[C@H](CCCNC(=N)N)NC(=O)[C@H](Cc2c[nH]cn2)NC(=O)[C@H](C)NC(=O)CNC(=O)[C@H](Cc2c[nH]c3ccccc23)NC(=O)[C@H](CC(=O)O)NC(=O)[C@H](CCC(N)=O)NC(=O)[C@H](Cc2cn(C)c3ccccc23)NC(=O)[C@H](C(C)C)NC1=O [meW4A9, Ac- ICV{meW}QDWG A HRCT-NH2] |  |  | did not yield reduced retinal thickness
